Values after ≈ are worked out from the molar mass of the structure shown. Values joined by “and” are separate entries in the source; they are usually repeats but may differ in a detail not shown here. Equal values may be shown once.
Tests used:
Escherichia coli [1] = experiment: (§1) Inhibition of growth of Escherichia coli (KC-14) upon oral administration in mice(95%CL); format: functional
Method in brief: (§2)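 Male ddY mice (20 ± 2 g, groups of 10) infected intraperitoneally with 0.5 mL of E. coli KC-14 dilution at 10 or 100 times the 50% lethal dose. Compounds suspended in 0.5% sodium (carboxymethyl)cellulose and given orally 1 h postinfection. Survival scored after 1 week. ED50 derived with 95% confidence limits.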

Serratia marcescens = experiment: In vitro inhibition of growth of Serratia marcescens (IAM1184); format: functional
Method in brief: (§3)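 Agar dilution using serial 2-fold dilutions in Mueller-Hinton agar, with plate concentrations 0.006 to 100 μg/mL. Inoculum approx. 10^6 cfu/mL. Plates incubated at 37 °C for 18 h. MIC taken as the lowest concentration preventing visible bacterial growth.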

Staphylococcus aureus = experiment: Inhibition of growth of Staphylococcus aureus (FDA207PJC-1) after incubation at 37 degree Centigrade; format: functional; method in brief: as §3
Proteus vulgaris = experiment: In vitro inhibition of growth of Proteus vulgaris(OX-19); format: functional; method in brief: as §3
[2] = Area under the curve in concentration/ time; format: ADME
Method in brief: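 Mice dosed orally at 50 mg/kg (formyl prodrug at a dose equivalent to 50 mg/kg of parent acid), suspended in 0.5% sodium (carboxymethyl)cellulose. Mice killed by bleeding at 0.5, 1.0, 2.0 and 4.0 h. Blood centrifuged and serum drug levels measured by HPLC. AUC from the serum concentration–time curve, in μg/mL per hour.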

Pseudomonas aeruginosa = experiment: In vitro inhibition of growth of Pseudomonas aeruginosa(E-2); format: functional; method in brief: as §3
Escherichia coli [3] = experiment: In vitro Inhibition of growth of Escherichia coli(KC-14); format: functional; method in brief: as §3
Bacillus subtilis = experiment: In vitro inhibition of growth of Bacillus subtilis (ATCC 6633); format: functional; method in brief: as §3
Klebsiella pneumoniae = experiment: In vitro inhibition of growth of Klebsiella pneumoniae (PC-1602); format: functional; method in brief: as §3
Mus musculus [4] = experiment: Serum levels in Mice 4 hr after Oral administration of 50 mg/kg; nd= Not detected; format: functional, organism-based; parameters: dose 50 mg/kg
Method in brief: (§4)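 Mice dosed orally at 50 mg/kg, suspended in 0.5% sodium (carboxymethyl)cellulose; prodrugs given at a dose equivalent to 50 mg/kg of parent acid. Mice killed by bleeding at 0.5, 1.0, 2.0 and 4.0 h, and serum obtained by centrifugation. Serum analysed by HPLC, eluting with 5% AcOH/MeOH (70/30). Values given with standard deviation.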

Mus musculus [5] = experiment: Serum levels in Mice 0.5 hr after Oral administration of 50 mg/kg; nd= Not detected; format: functional, organism-based; parameters: dose 50 mg/kg; method in brief: as §4
Mus musculus [6] = experiment: Serum levels in Mice 2 hr after Oral administration of 50 mg/kg; nd= Not detected; format: functional, organism-based; parameters: dose 50 mg/kg; method in brief: as §4
Mus musculus [7] = experiment: Serum levels in Mice 1 hr after Oral administration of 50 mg/kg; nd= Not detected; format: functional, organism-based; parameters: dose 50 mg/kg; method in brief: as §4
Mus musculus [8] = experiment: (§5) Inhibition of growth of Escherichia coli (KC-14) upon oral administration in mice; format: functional
Method in brief: (§6)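 Groups of 10 male ddY mice (20 ± 2 g) were inoculated intraperitoneally with 0.5 mL of E. coli KC-14 at 10 or 100 times the 50% lethal dose. Compounds, suspended in 0.5% sodium (carboxymethyl)cellulose, were given orally 1 h postinfection. Survival was scored after 1 week. ED50 is reported with 95% confidence limits.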

Mus musculus [9] = experiment: as §1; format: functional; method in brief: as §2
Escherichia coli [10] = experiment: as §5; format: functional; method in brief: as §6
[11] = Staphylococcus aureus, read-out: MIC
[12] = Proteus vulgaris, read-out: MIC
[13] = Klebsiella pneumoniae, read-out: MIC

Row | SMILES | ED50 (Escherichia coli [1]) [mg/kg] | MIC (Serratia marcescens) [µg/mL] | MIC (Staphylococcus aureus; [11]) [µg/mL] | MIC (Proteus vulgaris; [12]) [µg/mL] | AUC [2] | MIC (Pseudomonas aeruginosa) [µg/mL] | MIC (Escherichia coli [3]) [µg/mL] | MIC (Bacillus subtilis) [µg/mL] | MIC (Klebsiella pneumoniae; [13]) [µg/mL] | Serum level (Mus musculus [4]) | Serum level (Mus musculus [5]) | Serum level (Mus musculus [6]) | Serum level (Mus musculus [7]) | ED50 (Mus musculus [8]) [mg/kg] | ED50 (Mus musculus [9]) [mg/kg] | MIC (Proteus vulgaris) [µg/mL] | MIC (Staphylococcus aureus) [µg/mL] | ED50 (Escherichia coli [10]) [mg/kg] | ED50 (Escherichia coli [10]; Escherichia coli, po) [mg/kg] | MIC (Klebsiella pneumoniae) [µg/mL]
1 | CCn1cc(C(=O)O)c(=O)c2cc(F)c(N3CCNCC3)cc21 [NORFLOXACIN] | 7.68 | 0.2 (≈ 0.626 µM) | 0.2 (≈ 0.626 µM) | 0.05 (≈ 0.157 µM) | 0.98 µg/mL/h and 1.77 µg/mL/h | 0.78 (≈ 2.44 µM) | 0.1 (≈ 0.313 µM) | 0.2 (≈ 0.626 µM) | 0.05 (≈ 0.157 µM) | – | – | – | – | – | – | – | – | – | – | –
2 | CCn1cc(C=O)c(=O)c2cc(F)c(N3CCNCC3)cc21 | – | < 100 | < 100 | 6.25 (≈ 20.6 µM) | – | < 100 | 12.5 (≈ 41.2 µM) | 12.5 (≈ 41.2 µM) | 3.12 (≈ 10.3 µM) | Not detected | Not detected | Not detected | Not detected | 2.53 | – | – | – | – | – | –
3 | CCn1cc(C=O)c(=O)c2cc(F)c(N3CCN(C)CC3)cc21 | – | 12.5 (≈ 39.4 µM) | 12.5 (≈ 39.4 µM) | – | – | < 25 | 6.25 (≈ 19.7 µM) | 3.13 (≈ 9.86 µM) | 1.56 (≈ 4.92 µM) | – | – | – | – | – | 0.84 | 1.56 (≈ 4.92 µM) | – | – | – | –
4 | CCn1cc(C(=O)O)c(=O)c2cc(F)c(N3CCN(C)CC3)cc21 [PEFLOXACIN] | – | – | 0.39 (≈ 1.17 µM) | 0.05 (≈ 0.15 µM) | – | – | – | – | 0.05 (≈ 0.15 µM) | – | – | – | – | – | – | 0.05 (≈ 0.15 µM) | 0.39 (≈ 1.17 µM) | 1.67 | 1.67 | 0.05 (≈ 0.15 µM)
5 | O=Cc1cn(C2CC2)c2cc(N3CCNCC3)c(F)cc2c1=O | – | 12.5 (≈ 39.6 µM) | 25 (≈ 79.3 µM) | 3.13 (≈ 9.93 µM) | – | 50 (≈ 159 µM) | 3.13 (≈ 9.93 µM) | 6.25 (≈ 19.8 µM) | 12.5 (≈ 39.6 µM) | – | – | – | – | 0.49 | – | – | – | – | – | –
